The whole screen tested about 340,000 compounds, of which about 3,000 (0.88%) were called active.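 How the source made its calls: active means inhibition above about 50% at 20 µM (limit read from the data); inactive means the rest.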 What follows is part of a selection rich in actives, with near analogues and random picks from the rest.

For 96 molecules, inhibition results are on record in PubChem BioAssay AID493091 (Sanford-Burnham Center for Chemical Genomics, 2011).

Carboxy-terminal domain RNA polymerase II polypeptide A small phosphatase 1 (Homo sapiens), sequence (Q9GZU7 76-261 limits assumed): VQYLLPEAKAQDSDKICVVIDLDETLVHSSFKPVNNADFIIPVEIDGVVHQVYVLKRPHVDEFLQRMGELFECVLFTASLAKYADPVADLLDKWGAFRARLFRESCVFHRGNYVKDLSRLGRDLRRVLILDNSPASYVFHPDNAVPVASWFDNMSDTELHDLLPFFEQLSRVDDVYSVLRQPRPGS

In the experiment the target is Carboxy-terminal domain RNA polymerase II polypeptide A small phosphatase 1 (Homo sapiens) (UniProt Q9GZU7). The experiment can be described thus: inhibition of human SCP1 dephosphorylation activity – biochemical, colorimetric, uHTS, primary screen (AID 493091).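 Further: plate controls were DMSO wells with enzyme for no effect and wells lacking enzyme for full effect.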 The following applies: Recombinant Scp1, phosphopeptide, malachite green phosphate absorbance; at 20 µM; stronger effect = higher value. A digest of the protocol: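 Test system: SCP-1 phosphatase catalytic domain, residues 76-261 | Compound dosing: One concentration, 20 µM, with 1.0% DMSO | Schedule: 45 min room-temperature reaction, 5 min colour, 30 min stabiliser | Detection: Absorbance at 630 nm | Read-out basis: % inhibition of SCP-1 phosphate liberation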
One may read the inhibition as the relative decrease from the control value, in per cent. In the case of `CCN(CC)C(=O)Oc1ccc(OC(=O)N(CC)CC)cc1`, the inhibition was 7.37% (inactive). On to `Nc1nc(NCC(=O)O)nc(N2CCCCCC2)c1[N+](=O)[O-]`, for which the inhibition was 6.19% (inactive). Take `COc1ccc2oc(=N)c(C(=O)Nc3ccc(Br)cc3)cc2c1`: the inhibition is 2.27% (inactive). Under `ON=C1/C(=N\O)CC2(C/C1=N/O)OCCO2` stands 58% (active); under `O=C(Nc1cccc(F)c1)NC1CCCCCCC1`, -10.5% (inactive). Consider `Cc1oc2c(C)c3oc(=O)c(CC(=O)N[C@@H](CC(C)C)C(=O)N[C@@H](Cc4ccccc4)C(=O)O)c(C)c3cc2c1C`, for which the inhibition was 88% (active).

As for `O=C(Nc1cc2c3c(c1)CC(=O)N3CCC2)c1ccccc1F`, the inhibition was -6.14% (inactive). Under `COc1cccc(CC(=O)OCC(=O)NCc2ccc3c(c2)OCO3)c1` stands 64.5% (active); under `S=C(NCc1ccco1)NCc1ccccc1Cl`, -4.7% (inactive); under `O=C(CN1C(=O)COc2ccc(Cl)cc21)N1CCOCC1`, 3.98% (inactive). `CCS(=O)(=O)N1CCCC(C(=O)NCCCN(C)Cc2ccccc2)C1` (stereo unspecified): the inhibition is -3.41% (inactive).

As for `CCN1/C(=C/c2ccc3ccc(C)cc3[n+]2CC)Sc2ccccc21`, the inhibition is 64.2% (active).

For `O=C(CNC(=O)C(c1ccccc1)c1ccccc1)N/N=C\c1ccc2c(c1)OCO2`, the inhibition is 59.5% (active).

Take `COc1ccc(C2=Nc3cc(C)ccc3OC2)cc1`: the inhibition was -3.61% (inactive). Regarding `O=c1c2ccccc2oc2nc(C3CCCCC3)n(Cc3ccco3)c(=O)c12`, the inhibition was -2.2% (inactive). Under `CC[n+]1c(C)n(-c2ccccc2)c2ccc(NC(C)=O)cc21` stands 59.6% (active). Then `O=C(N/N=C/c1ccccc1O)/C(=C/c1ccccc1)CCO`, with -13.2% (inactive); and `COc1ccccc1/C=C/C=N/NC(=O)CN1CCN(Cc2ccccc2)CC1`, with -7.3% (inactive); and `CSCCC(NC(=O)c1ccco1)C(=O)OCC(=O)Nc1ncc(Cl)c(C)c1Cl` (stereo unspecified), with 2.12% (inactive). Take `Cc1ccc(C(=O)N/N=C/c2cccc3ccccc23)cn1`: the inhibition was 0.35% (inactive). Under `CCCCSc1nnc(-c2ccc(C)cc2)o1` stands 81.5% (active); under `CC(Oc1ccc(-c2ccccc2)c(F)c1)c1ccn(S(=O)(=O)c2cccc3ccccc23)n1` (stereo unspecified), -13.9% (inactive); under `COC(=O)c1sccc1NC(=O)CSc1ccccc1NS(=O)(=O)c1cc(Cl)ccc1Cl`, -13.4% (inactive). Then `COc1c(Br)cc2c(C)c(C(=O)N3CCOCC3)oc2c1Br`, with -4.18% (inactive); and `O=C(COC(=O)c1ccc(F)cc1F)Nc1ncccn1`, with 87% (active); and `O=C1CCC/C=C\C[C@@H](CC(=O)N(CCO)Cc2ccccc2)C(=O)NCCO1`, with -0.23% (inactive). Under `CCNC(=S)NCC` stands -5.72% (inactive). `O=C(N/N=C/c1ccco1)c1csc2c1CCCC2`: the inhibition was 0.11% (inactive). With `Cc1ccccc1CSc1nnc(-c2ccccn2)n1N`, the inhibition is -3.67% (inactive).

Take `CCN(CC)C(=O)CS(=O)CC(=O)Nc1cc(OCCOC)c(Cl)cc1Cl` (stereo unspecified): the inhibition was 1.24% (inactive).

Regarding `CN(C)S(=O)(=O)c1cc(NC(=O)CN2C(=O)NC3(CCCc4ccccc43)C2=O)ccc1Cl` (stereo unspecified), the inhibition was -6.5% (inactive).

As to `O=C(O)c1ccccc1-c1ccccc1C(=O)NCc1cccnc1`, the inhibition was -6.94% (inactive). Then `COc1ccc2oc(=O)cc(-c3cc4ccccc4o3)c2c1`, with -1.71% (inactive). Under `CCOc1ccc(N(CC(=O)OC)S(=O)(=O)c2c(C)noc2C)cc1` stands -4.21% (inactive). Regarding `CCNC(=O)COc1cc(C)c(Br)c(C)c1`, the inhibition is -2.07% (inactive).

On to `Cc1nnc(SCc2ccc(C(=O)c3ccc(Cl)cc3)o2)n1-c1ccccc1`, for which the inhibition was 7.29% (inactive).

Turning to `Cc1ccc2c(c1)C(c1ccccc1)N(C(=O)c1ccc(S(=O)(=O)N3CCOCC3)cc1)CC(=O)N2` (stereo unspecified), the inhibition was -1% (inactive). Then `Cc1cc(C)nc(SCc2cn3c(C)cc(C)nc3n2)n1`, with -3.52% (inactive); and `Cc1cc(/C=C2\SC(=Nc3ccc(N4CCOCC4)cc3)N(C)C2=O)c(C)n1-c1cccnc1`, with -4.38% (inactive); and `CCCCCC(=O)Nc1ccc(S(=O)(=O)Nc2ccc(Cl)nn2)cc1`, with 4.6% (inactive). Under `NS(=O)(=O)c1cccc(NC(=O)COC(=O)/C=C/c2ccco2)c1` stands 26.2% (inactive); under `O=C(NNC(=O)c1ccccc1[N+](=O)[O-])Nc1ccccc1C(F)(F)F`, 0.19% (inactive).

With `Cc1nn(CC(=O)Nc2ccc3c(c2)OCO3)c(C)c1[N+](=O)[O-]`, the inhibition is 0.9% (inactive). On to `COC(=O)c1ccc(OC(=O)c2nn(C)cc2Cl)c(OC)c1`, for which the inhibition is 1.35% (inactive). Under `COc1ccc(/C(O)=C2/C(=O)C(=O)N(CC3CCCO3)C2c2ccc(OC)c(OC)c2)cc1` (stereo unspecified) stands -4.81% (inactive); under `COc1ccccc1CNC(=O)c1ccc(CS(=O)(=O)c2ccccc2)o1`, -4.06% (inactive); under `Clc1ccccc1CSc1nnc(-c2ccco2)c(-c2ccco2)n1`, 76.5% (active). With `Cc1cccc(Cn2cnc3c(N)c(C)c(C)cc32)c1`, the inhibition was -2.5% (inactive). For the molecule `C[C@H](NC(=O)c1nc[nH]c1C(=O)NCC(=O)OC(C)(C)C)C(=O)OCc1ccccc1`, the inhibition is -3.03% (inactive). Then `Cc1cc(C)n(CCNCc2c(C(=O)N3C[C@@H](C)O[C@@H](C)C3)nc3ccc(Cl)cn23)n1`, with -3.38% (inactive); and `O=C(Nc1cccc(Br)c1)C1CC(=O)N(C2CCCC2)C1` (stereo unspecified), with -7.74% (inactive); and `Cc1ccc(C(=O)COC(=O)CCN2C(=O)C3C4CC(C(Br)C4Br)C3C2=O)cc1` (stereo unspecified), with -7.42% (inactive). `O=C(N/N=C/c1ccc(Br)o1)c1cncc(Br)c1`: the inhibition is 0.65% (inactive). On to `O=C(O)c1ccc(NS(=O)(=O)c2cccc3nsnc23)cc1`, for which the inhibition was -2.95% (inactive). Under `Nc1ccccc1SC(C[N+](=O)[O-])c1ccccc1` (stereo unspecified) stands 2.72% (inactive); under `O=C(Oc1ccc(-c2nc(-c3ccccn3)no2)cc1)c1ccccc1`, 7.66% (inactive); under `O=C(CSc1nc2ccccc2c(=O)[nH]1)Nc1nc(-c2ccc(Br)cc2)cs1`, 3.75% (inactive).

Turning to `O=S(=O)(Nc1ccc(O)c2ccccc12)c1ccc(OC(F)(F)F)cc1`, the inhibition was -14.4% (inactive). Then `Cc1nn2c(NCCN(C)C)c3c(nc2c1-c1ccccc1)CCC3`, with -10.7% (inactive); and `COC(=O)c1ccccc1NC(=O)CN(Cc1ccc(Cl)cc1)S(C)(=O)=O`, with -4.27% (inactive); and `Cc1ccc(C)c(NC(=S)NNC(=S)Nc2ccc(C(C)C)cc2)c1`, with 3.22% (inactive). Then `COc1ccccc1N1CCN(CC(=O)NC(=O)NCc2ccco2)CC1`, with -8.28% (inactive); and `N#Cc1c(N2CCCCC2)nc(N)c2c(N)nc(SCC(=O)O)cc12`, with 65.9% (active); and `Cc1noc(C)c1S(=O)(=O)N(C)C[C@H]1Oc2ccc(NC(=O)C3CCCCC3)cc2C(=O)N([C@H](C)CO)C[C@@H]1C`, with -2.33% (inactive). Under `CS(=O)(=O)N(CC(=O)NCc1ccco1)c1ccc2c(c1)OCO2` stands 17.7% (inactive). Turning to `Cc1ccc(Cc2nnc(SCC(=O)Nc3ccc(C)cc3C)[nH]c2=O)cc1`, the inhibition is 53.8% (active).

For `COc1ccc(Cl)cc1C=CC=NNC(=O)c1ccncc1`, the inhibition was 54.2% (active).

For the molecule `O=C(C[n+]1cc(Br)cc2ccccc21)c1ccc(F)cc1`, the inhibition was -4.19% (inactive). Under `O=c1c(-c2ccccc2)cnc2n1CCS2` stands -9.56% (inactive). Regarding `O=P(O)(CP(=O)(c1ccccc1)c1ccccc1)c1ccccc1`, the inhibition was -4.63% (inactive).

Regarding `COCCCn1c(SCC(=O)NC2CCCC2)nnc1-c1ccccc1`, the inhibition is -9.75% (inactive). Then `Cc1c(CC(=O)N2CCN(C(=O)C3COc4ccccc4O3)CC2)c(=O)oc2c(O)c(O)ccc12` (stereo unspecified), with 79.7% (active). In the case of `Cc1cc(=O)[nH]c(N/N=C/c2c(C)nn(-c3ccccc3Cl)c2Cl)n1`, the inhibition is -253% (inactive). Then `N#CCC(=O)N/N=C/c1ccc(SCC(=O)Nc2ccccc2)o1`, with -8.26% (inactive); and `COc1ccc(/C=C/C(=O)OCC(=O)NC2CCCCCC2)cc1OC`, with 53% (active). Under `O=C(CNC(=O)c1ccc(Br)o1)Nc1ccccc1` stands -5.1% (inactive); under `CN(C)C=NC(=O)c1cccn1-c1ncc(C(F)(F)F)cc1Cl`, -4.15% (inactive); under `COc1ccccc1CN(C)C(=O)C1(c2ccc(Cl)cc2)CC1`, -10.7% (inactive). Then `Cc1cccc(C)c1NC(=O)COC(=O)c1ccccc1O`, with -5.49% (inactive). Consider `Cc1ccc(NC(=O)COc2coc(CN3CCc4ccccc4C3)cc2=O)cc1Cl`, for which the inhibition was 5.58% (inactive). In the case of `Cc1ccc(OCC(=O)NCCCNC(=O)c2cccnc2)cc1C`, the inhibition was 3.67% (inactive). Under `Cc1ccsc1-c1nc(CSCC(=O)NCCN2CCCC2)c(C)o1` stands -6.12% (inactive); under `Cc1ccc(-n2c(O)c(C=Nc3ccc(S(=O)(=O)Nc4ncccn4)cc3)c3ccccc3c2=O)cc1C`, -12.6% (inactive); under `O=C(COC(=O)CCC(=O)c1cccs1)NCc1ccco1`, 96.1% (active). Under `C#CCOc1ccc(/C=C2/C(=O)NN(c3ccccc3)C2=O)cc1OC` stands -4.73% (inactive); under `O=C(CCNC(=O)c1ccccc1Cl)NN=Cc1ccco1`, 10.6% (inactive). Then `Cc1ccc(S(=O)(=O)NCC(C)NS(C)(=O)=O)cc1` (stereo unspecified), with -4.62% (inactive); and `Cc1ccsc1C(=O)NNC(=O)COc1ccc(Br)cc1`, with -2.35% (inactive). In the case of `Nc1ccc2nc3c(=O)[nH]c(=S)[nH]c3nc2c1`, the inhibition is 78.4% (active). For the molecule `COc1ccccc1N(C)C(=O)c1cc(S(=O)(=O)N2CCc3ccccc32)cn1C`, the inhibition is -4.84% (inactive). Then `CCOC(=O)C1=C(NC(=S)NC(=O)c2ccccc2)c2ccccc2CC1(C)C`, with -6.2% (inactive); and `O=C(Nc1cccnc1)c1cc([N+](=O)[O-])ccc1Cl`, with -5.04% (inactive); and `COCCOC(=O)C1=C(C)NC(=O)NC1c1cc2c(cc1Br)OCO2` (stereo unspecified), with -6.54% (inactive).

As to `O=C(Cn1nnc(-c2ccc3c(c2)OCO3)n1)NCc1ccco1`, the inhibition was 60.1% (active). Turning to `C[N+](C)(C)CCNC(=O)c1cc[n+](Cc2ccccc2)c(/C=N/O)c1`, the inhibition is 99.5% (active).

In the case of `C[C@H](CO)N1C[C@H](C)[C@H](CN(C)C(=O)Nc2ccc(C(F)(F)F)cc2)Oc2c(NC(=O)c3ccncc3)cccc2C1=O`, the inhibition is 88% (active).
